These results are taken from ChEMBL document CHEMBL4002595, “Metadynamics for Perspective Drug Design: Computationally Driven Synthesis of New Protein-Protein Interaction Inhibitors Targeting the EphA2 Receptor” (J Med Chem, 2017).

Data set [1] addresses Ephrin type-A receptor 2 (Mus musculus) (UniProt Q03145). The data set can be described thus: Displacement of biotinylated ephrin-A1-Fc from recombinant mouse EphA2 receptor up to 100 uM preincubated for 1 hr followed by biotinylated ephrin-A1-Fc addition measured after 4 hrs by ELISA method. Summed up: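 EphA2-Fc (1 µg mL⁻¹ in PBS pH 7.4) was coated overnight at 4 °C, then blocked with PBS + 0.5% BSA for 1 h at 37 °C. Compounds in 1% DMSO were added for 1 h at 37 °C. Biotinylated ephrin-A1-Fc was then added at its K_D for 4 h at 37 °C. Detection used streptavidin-HRP (20 min, RT), TMB/H₂O₂, HCl stop and A450. IC₅₀ came from one-site competition nonlinear regression; mean of ≥3 independent experiments.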

In data set [2] the target is Ephrin type-A receptor 2 (Mus musculus, UniProt Q03145). The data set can be described thus: Displacement of biotinylated ephrin-A1-Fc from recombinant mouse EphA2 receptor preincubated for 1 hr followed by biotinylated ephrin-A1-Fc addition measured after 4 hrs by ELISA method.
Sequence of Ephrin type-A receptor 2 (Q03145 whole entry): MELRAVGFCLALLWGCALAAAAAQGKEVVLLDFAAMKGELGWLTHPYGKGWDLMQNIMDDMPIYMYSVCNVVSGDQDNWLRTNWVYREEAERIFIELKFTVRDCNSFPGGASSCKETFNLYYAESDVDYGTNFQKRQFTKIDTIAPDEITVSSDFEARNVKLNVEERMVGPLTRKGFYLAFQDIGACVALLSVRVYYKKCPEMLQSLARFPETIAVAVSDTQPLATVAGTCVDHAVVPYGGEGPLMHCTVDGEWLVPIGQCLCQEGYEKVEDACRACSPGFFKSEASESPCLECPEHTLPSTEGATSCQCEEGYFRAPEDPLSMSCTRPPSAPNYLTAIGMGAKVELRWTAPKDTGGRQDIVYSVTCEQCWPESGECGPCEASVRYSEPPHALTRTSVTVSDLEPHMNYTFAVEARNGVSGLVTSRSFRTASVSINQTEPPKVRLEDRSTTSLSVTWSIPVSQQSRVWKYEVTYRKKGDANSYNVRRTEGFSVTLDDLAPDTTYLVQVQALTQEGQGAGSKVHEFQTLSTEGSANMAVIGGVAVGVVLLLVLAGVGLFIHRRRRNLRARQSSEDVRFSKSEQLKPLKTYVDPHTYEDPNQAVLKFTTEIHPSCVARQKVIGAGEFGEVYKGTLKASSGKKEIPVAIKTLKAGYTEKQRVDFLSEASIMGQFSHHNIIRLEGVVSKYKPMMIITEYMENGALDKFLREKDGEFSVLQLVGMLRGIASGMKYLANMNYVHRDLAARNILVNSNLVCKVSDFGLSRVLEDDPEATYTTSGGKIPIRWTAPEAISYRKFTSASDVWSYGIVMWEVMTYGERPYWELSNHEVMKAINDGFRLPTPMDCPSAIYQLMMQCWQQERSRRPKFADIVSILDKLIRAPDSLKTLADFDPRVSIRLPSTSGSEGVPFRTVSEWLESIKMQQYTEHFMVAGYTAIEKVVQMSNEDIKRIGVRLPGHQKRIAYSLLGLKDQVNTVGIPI
The test system of data set [3] is Liver. The data set is described as follows: Drug metabolism in mouse liver microsomes assessed as (S)-3-((S)-4-((5R,8R,9S,10S,13R,14S,17R)-10,13-dimethyl-3-oxohexadecahydro-1H-cyclopenta[a]phenanthren-17-yl)pentanamido)-4-(1H-indol-3-yl)butanoic acid formation by HPLC-ESI-MS/MS analysis. It is filed as ADME, microsome. A general note: Microsomes from liver hold many membrane-bound enzymes, among them those of drug oxidation.

The nature of data set [4]: Kinetic solubility in MOPS buffer at pH 7.4 measured after 4 hrs by HPLC-ESI-MS/MS analysis. The data set is classed as physicochemical. The conditions noted are these: read-out: Kinetic_solubility. Summed up: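 DMSO stock (10 mM) diluted into 50 mM MOPS pH 7.4, ionic strength 0.15 M with KCl, final 1% DMSO. Agitated 4 h at 25 ± 3 °C, centrifuged 1,000 g 10 min. Supernatant diluted 1:1 with MeOH containing internal standard, quantified by HPLC-ESI-MS/MS against per-compound MeOH calibration curves.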

Data set [5] in a line: Half-life in mouse liver microsomes at 1 uM in presence of NADPH by HPLC-ESI-MS/MS analysis. It is filed as ADME, microsome.
Data set [6] in a line: Cmax in mouse at 30 mg/kg, administered as single dose via oral gavage by HPLC-ESI-MS/MS analysis. The data set is classed as ADME, organism-based. Also noted: dose 30 mg/kg, route oral. As to conditions: in vivo. In a few lines: (§1)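 Male mice, fasted, groups of four; single oral gavage at 30 mg/kg in 0.5% methylcellulose (10/90 v/v). Tail-puncture blood at 5-7 time points between 15 and 1440 min, centrifuged 5000 rpm 10 min, plasma stored at -20 °C, quantified by HPLC-ESI-MS/MS. Reported as means ± SEM.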

Data set [7] has as its system Plasma. The data set can be described thus: Drug uptake in mouse plasma at 30 mg/kg, administered as single dose via oral gavage after 120 min by HPLC-ESI-MS/MS analysis. As to conditions: in vivo.
Data set [8] concerns Liver. The data set is described as follows: Drug level in mouse liver microsomes treated with (S)-3-((S)-4-((5R,8R,9S,10S,13R,14S,17R)-3-hydroxy-10,13-dimethylhexadecahydro-1H-cyclopenta[a]phenanthren-17-yl)pentanamido)-4-(1H-indol-3-yl)butanoic acid by HPLC-ESI-MS/MS analysis.
The nature of data set [9]: n-Octanol-buffer partition co-efficient, log D of the compound at pH 7.4 incubated overnight by shake-flask method. The data set is classed as physicochemical. In a few lines:
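Shake-flask n-octanol/buffer partition at 25 ± 3 °C against 50 mM MOPS pH 7.4, ionic strength 0.15 M with KCl. Pre-saturated phases equilibrated overnight. Each phase diluted in MeOH with internal standard and analysed by HPLC-ESI-MS/MS. Mean of three independent partitions using different octanol/buffer volume ratios.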

Data set [10] in a line: Stability in mouse plasma assessed as compound remaining at 1 uM after 24 hrs by HPLC-ESI-MS/MS analysis. The conditions noted are these: read-out: Stability. The data set is classed as ADME, cell-free. Summed up: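 Mouse plasma diluted to 80% (v/v) with 100 mM PBS pH 7.4. Compound added at 1 μM final with 1% v/v DMSO, held at 37 °C. Aliquots taken at intervals, quenched with two volumes MeCN, centrifuged 9,000 g 10 min at 4 °C. Percent remaining measured by HPLC-ESI-MS/MS.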

The nature of data set [11]: Tmax in mouse at 30 mg/kg, administered as single dose via oral gavage by HPLC-ESI-MS/MS analysis. The conditions noted are these: in vivo. It is filed as ADME, organism-based. In a few lines:
as §1

Data set [12] deals with Plasma. The data set can be described thus: Drug uptake in mouse plasma at 30 mg/kg, administered as single dose via oral gavage after 24 hrs by HPLC-ESI-MS/MS analysis. The data set is classed as ADME, organism-based. As to conditions: in vivo. Summed up:
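Male mice (fasted, four per group) received a single esophageal gavage of 30 mg/kg in 0.5% methylcellulose. Tail-puncture blood was taken at 5–7 time points between 15 and 1440 min. Plasma was separated by centrifugation (5000 rpm, 10 min), stored at –20 °C and quantified by HPLC-ESI-MS/MS. Data are means ± SEM.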

≈ marks a conversion by molar mass, not a printed value. Calls of active or inactive are those of the source. No cut-off for these calls is given here.

Sequence of Ephrin type-A receptor 2 (Mus musculus) (Q03145 whole entry): as above

For the molecule `CC(C)C[C@@H](CC(=O)O)NC(=O)CC[C@@H](C)[C@H]1CC[C@H]2[C@@H]3CC[C@@H]4C[C@H](O)CC[C@]4(C)[C@H]3CC[C@]12C`, in data set [1], the inhibition result is “inactive”.
As to `C[C@H](CCC(=O)N[C@H](CC(=O)O)Cc1ccccc1)[C@H]1CC[C@H]2[C@@H]3CC[C@@H]4C[C@H](O)CC[C@]4(C)[C@H]3CC[C@]12C`, in data set [2], the 50% inhibitory concentration (IC50) (usually the concentration that gives 50% inhibition) stood at 18 µM.
On the same count and under the same terms, next, `C[C@H](CCC(=O)N[C@H](CC(=O)O)Cc1c[nH]c2ccccc12)[C@H]1CC[C@H]2[C@@H]3CC[C@@H]4CCCC[C@]4(C)[C@H]3CC[C@]12C`: 28 µM.
Take `C[C@H](CCC(=O)N[C@H](CC(=O)O)Cc1c[nH]c2ccccc12)[C@H]1CC[C@H]2[C@@H]3CC[C@@H]4C[C@H](O)CC[C@]4(C)[C@H]3CC[C@]12C`: in [3], the Drug metabolism entry is “Metabolite_Detected”. Besides, the solubility kinetic at 4 h in data set [4] was determined as 31.8 µM (≈ 18.3 µg/mL). The half-life (commonly the time in which the quantity being followed falls by half) at 1 µM in data set [5] came to 0.28 h. The highest level in [6] (Cmax) was 10 nM. Also, the Drug uptake result in [7] was “Active”.
For the molecule `C[C@H](CCC(=O)N[C@H](CC(=O)O)c1ccccc1)[C@H]1CC[C@H]2[C@@H]3CC[C@@H]4C[C@H](O)CC[C@]4(C)[C@H]3CC[C@]12C`, in [2], the IC50 came to 14 µM.
On the same count and under the same terms, next, `C[C@H](CCC(=O)N[C@H](CC(=O)O)Cc1cccc2ccccc12)[C@H]1CC[C@H]2[C@@H]3CC[C@@H]4C[C@H](O)CC[C@]4(C)[C@H]3CC[C@]12C`: 3.9 µM; `CO/N=C1\CC[C@@]2(C)[C@H](CC[C@@H]3[C@@H]2CC[C@]2(C)[C@@H]([C@H](C)CCC(=O)N[C@H](CC(=O)O)Cc4c[nH]c5ccccc45)CC[C@@H]32)C1`: 13 µM.
With `C[C@H](CCC(=O)N[C@H](CC(=O)O)Cc1c[nH]c2ccccc12)[C@H]1CC[C@H]2[C@@H]3CC[C@@H]4CC(=O)CC[C@]4(C)[C@H]3CC[C@]12C`, the Drug metabolism entry in data set [8] is on record as “Metabolite_Detected”.
As for `CC(C)[C@@H](CC(=O)O)NC(=O)CC[C@@H](C)[C@H]1CC[C@H]2[C@@H]3CC[C@@H]4C[C@H](O)CC[C@]4(C)[C@H]3CC[C@]12C`, the concentration for half-maximal inhibition (IC50) in [2] amounted to 10 µM.
For `C[C@H](CCC(=O)N[C@@H](CCc1ccccc1)CC(=O)O)[C@H]1CC[C@H]2[C@@H]3CC[C@@H]4C[C@H](O)CC[C@]4(C)[C@H]3CC[C@]12C`, the inhibition result in [1] is “inactive”.
Turning to `C[C@H](CCC(=O)NCCS(=O)(=O)O)[C@H]1CC[C@H]2[C@@H]3CC[C@@H]4C[C@H](O)CC[C@]4(C)[C@H]3CC[C@]12C` [TAUROLITHOCHOLIC ACID], the IC50 in [2] came out at 72 µM.
For the molecule `CSCC[C@@H](CC(=O)O)NC(=O)CC[C@@H](C)[C@H]1CC[C@H]2[C@@H]3CC[C@@H]4C[C@H](O)CC[C@]4(C)[C@H]3CC[C@]12C`, the IC50 in data set [2] worked out at 83 µM.
The same measure, in the same setting: next, `C[C@H](CCC(=O)NCCC(=O)O)[C@H]1CC[C@H]2[C@@H]3CC[C@@H]4C[C@H](O)CC[C@]4(C)[C@H]3CC[C@]12C`: 29 µM.
As to `C[C@H](CCC(=O)NCCCCC(=O)O)[C@H]1CC[C@H]2[C@@H]3CC[C@@H]4C[C@H](O)CC[C@]4(C)[C@H]3CC[C@]12C`, the inhibition entry in data set [1] is “inactive”.
For the molecule `C[C@H](CCC(=O)N[C@H](CC(=O)O)Cc1c[nH]c2ccccc12)[C@H]1CC[C@H]2[C@@H]3CC[C@@H]4C[C@H](OC(N)=O)CC[C@]4(C)[C@H]3CC[C@]12C`, the concentration for half-maximal inhibition (IC50) in data set [2] came to 0.8 µM. Moreover, the logD (in general, lipophilicity at a set pH, counting ionised and neutral species) in data set [9] came out at 5.01. The solubility kinetic at 4 h in data set [4] was found to be 18.7 µM (≈ 11.6 µg/mL). The remaining at 24 h, 1 µM in data set [10] was 98.2%. Besides, the half-life at 1 µM in [5] turned out to be 2.6 h. Moreover, the concentration in data set [6] peaked (Cmax) at 870 nM. For the same molecule, in data set [11], the time to peak (Tmax) (commonly the time at which the peak concentration occurs) is 1 h. Besides, the Drug uptake result in data set [12] is reported as “Active”.
In the case of `C[C@H](CCC(=O)NCCCC(=O)O)[C@H]1CC[C@H]2[C@@H]3CC[C@@H]4C[C@H](O)CC[C@]4(C)[C@H]3CC[C@]12C`, the inhibition entry in data set [1] is “inactive”.
On to `C[C@H](CCC(=O)O)[C@H]1CC[C@H]2[C@@H]3CC[C@@H]4C[C@H](O)CC[C@]4(C)[C@H]3CC[C@]12C` [LITHOCHOLIC ACID], for which the half-maximal inhibitory concentration (IC50) in [2] came to 79 µM.
`C[C@H](CCC(=O)N[C@H](CC(=O)O)Cc1c[nH]c2ccccc12)[C@H]1CC[C@H]2[C@@H]3CC[C@@H]4C/C(=N/O)CC[C@]4(C)[C@H]3CC[C@]12C`: the half-inhibitory concentration (IC50) in [2] came to 3.1 µM. The same molecule came in with a pH-dependent lipophilicity (logD) in [9] of 4.23. Further, the solubility kinetic at 4 h in [4] was determined as 51.9 µM (≈ 30.6 µg/mL). Moreover, in data set [10], the remaining at 24 h, 1 µM was 93.7%. For the same molecule, in data set [5], the half-life at 1 µM was 1.01 h. Further, in [6], the Cmax (usually the maximum level reached in the sampled fluid or tissue) worked out at 400 nM. The Tmax in [11] was determined as 1 h.
Consider `C[C@H](CCC(=O)N[C@H](CC(=O)O)Cc1csc2ccccc12)[C@H]1CC[C@H]2[C@@H]3CC[C@@H]4C[C@H](O)CC[C@]4(C)[C@H]3CC[C@]12C`, for which, in [2], the IC50 was found to be 1.8 µM.
Turning to `COC(=O)CCNC(=O)CC[C@@H](C)[C@H]1CC[C@H]2[C@@H]3CC[C@@H]4C[C@H](O)CC[C@]4(C)[C@H]3CC[C@]12C`, the inhibition result in [1] is “inactive”.
